hERG protect: hERG (human) protection from proarrhythmic block; CHO-hERG, FluxOR thallium flux, dofetilide IC70 present; activation (rescue from dofetilide block), less the hit threshold, % at 10 µM; AID 1511; hit rate 0.51% among 310,000;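 active = activation above the mean of controls blocked by dofetilide plus 5 SD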;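 note: thallium influx through hERG after potassium depolarization seen as dye fluorescence rise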
KCNQ1 block: human KCNQ1 channel inhibition; P51787; B-score at 10 µM; hit rate 1.3% among 310,000; AID 2642; CHO-K1 KCNQ1, FluxOR thallium flux fluorescence; hits give high values;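 active = compounds whose thallium flux B-score, printed positive for inhibition, exceeds three library SD while starting fluorescence stays within three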;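 note: channel opened by potassium depolarization with thallium stimulus after 20 min compound exposure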
Target sequence (P51787 whole entry, looked up): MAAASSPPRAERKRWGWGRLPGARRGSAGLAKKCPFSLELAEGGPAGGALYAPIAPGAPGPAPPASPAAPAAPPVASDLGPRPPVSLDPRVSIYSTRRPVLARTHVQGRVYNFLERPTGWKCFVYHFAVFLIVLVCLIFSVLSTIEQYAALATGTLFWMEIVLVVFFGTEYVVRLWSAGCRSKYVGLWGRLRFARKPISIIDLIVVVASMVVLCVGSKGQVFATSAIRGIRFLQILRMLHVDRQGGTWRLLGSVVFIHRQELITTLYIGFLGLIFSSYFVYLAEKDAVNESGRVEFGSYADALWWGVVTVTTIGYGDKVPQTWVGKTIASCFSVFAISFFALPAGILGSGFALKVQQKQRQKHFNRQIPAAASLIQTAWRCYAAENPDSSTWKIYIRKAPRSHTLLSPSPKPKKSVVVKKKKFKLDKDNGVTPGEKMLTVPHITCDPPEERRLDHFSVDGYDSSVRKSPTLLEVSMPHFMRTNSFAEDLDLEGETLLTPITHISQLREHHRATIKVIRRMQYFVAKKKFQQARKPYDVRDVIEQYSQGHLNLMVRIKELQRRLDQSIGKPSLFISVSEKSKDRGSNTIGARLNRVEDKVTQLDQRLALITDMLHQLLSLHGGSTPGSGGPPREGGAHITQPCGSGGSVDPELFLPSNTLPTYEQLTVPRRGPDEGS
KCNK3 block: human KCNK3 channel inhibition, primary screen; O14649; hit rate 0.84% among 340,000; AID 602410; B-score at 10 µM; CHO-KCNK3 thallium flux, FluxOR fluorescence; hits give low values;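 active = B-score under library mean minus 4 SD, starting fluorescence ratio at most library mean plus 5 SD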;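 note: more negative B-score means stronger inhibition of thallium flux through KCNK3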
KCNQ1 act: potentiates or activates the human KCNQ1 potassium channel | P51787 | CHO-K1 KCNQ1, thallium flux FluxOR fluorescence; hits give high values | B-score at 10 µM | hit rate 0.35% among 310,000 | AID 2648;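 active = fluorescence ratio B-score, a plate-corrected score, at least three library SD, with initial intensity B-score within 5 SD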
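Schedule – 37 °C overnight plating, 90-min dark dye load, 20-min compound pretreatment · System – stable KCNQ1 CHO-K1 line · Probe or stimulus – thallium- and potassium-containing depolarizing buffer · Measured by – kinetic FluxOR fluorescence, 10 s baseline plus 110 s post-stimulus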
KCNK9 block: blocks the human KCNK9 two-pore domain potassium channel; B-score at 10 µM; HEK293 KCNK9, FluxOR thallium flux fluorescence; hits give low values; AID 488922; hit rate 1.2% among 310,000;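 active = ratio B-score over 3 SD below the library mean, with starting fluorescence within 5 SD of its mean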;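 note: negative B-score means less thallium flux so channel inhibition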
Numbers without * were called inactive. Shown are actives, neighbours in structure and some others; about 3.1% of the full set was active somewhere.

COc1ccc(CN(C(=O)c2nsc(Cl)c2Cl)C(C(=O)NC2CCCCC2)c2ccc(OC)cc2)cc1 (stereo unspecified) was read as hERG protect -10, KCNQ1 block inactive, KCNK3 block inactive, KCNQ1 act inactive and KCNK9 block inactive.
Screening CCn1cc(Br)c(C(=O)Nc2ccc(Cl)c(Cl)c2)n1 returned hERG protect -2, KCNQ1 block inactive, KCNK3 block inactive, KCNQ1 act inactive and KCNK9 block inactive.
For CCC(NC(=O)C1(C)CC1(Br)Br)c1ccc(C)cc1 (stereo unspecified) the results were hERG protect -10, KCNQ1 block inactive, KCNK3 block inactive, KCNQ1 act inactive and KCNK9 block inactive.
Cc1ccc(C)c(NC(=S)NNC(=O)c2csc3c2CCC(C)C3)c1 (stereo unspecified) was read as hERG protect 6.8*, KCNQ1 block inactive, KCNK3 block inactive, KCNQ1 act 19* and KCNK9 block inactive.
O=[N+]([O-])c1ccc(N2CCC(=NOCc3ccc(Cl)cc3)CC2)cc1 was read as hERG protect -18, KCNQ1 block 6*, KCNK3 block inactive, KCNQ1 act inactive and KCNK9 block inactive.
Screening COc1cccc(C(=O)NNC(=O)C(=O)Nc2cccc3ccccc23)c1 returned hERG protect 43*, KCNQ1 block inactive, KCNK3 block inactive, KCNQ1 act 36* and KCNK9 block inactive.
Screening Cc1cccc(NC(=O)CCS(=O)(=O)c2cccc3nonc23)c1C returned hERG protect -4, KCNQ1 block inactive, KCNK3 block inactive, KCNQ1 act inactive and KCNK9 block inactive.
Screening CCN(Cc1ccccc1)S(=O)(=O)c1ccc(C(=O)N(CCCN(C)C)c2nc3cc4c(cc3s2)OCO4)cc1 returned hERG protect -30, KCNQ1 block 6*, KCNK3 block inactive, KCNQ1 act inactive and KCNK9 block inactive.
For COc1ccc(-c2csc(NC(=S)NC(=O)c3cccs3)n2)cc1OC the results were hERG protect 0, KCNQ1 block inactive, KCNK3 block inactive, KCNQ1 act 11* and KCNK9 block -7.9*.
Cc1ccccc1NC(=O)NC1CCCc2ccccc21 (stereo unspecified) was read as hERG protect -9, KCNQ1 block inactive, KCNK3 block inactive, KCNQ1 act inactive and KCNK9 block inactive.
Screening Cc1ccc(OC(C)C(=O)Nc2ccccc2C(=O)NCc2cccnc2)cc1C (stereo unspecified) returned hERG protect -24, KCNQ1 block 6*, KCNK3 block inactive, KCNQ1 act inactive and KCNK9 block inactive.
`CCCCCCCCCc1nc2sc3c(c2c(=O)n1NC(=O)c1ccc([N+](=O)[O-])cc1)CC(C)(C)OC3` gave hERG protect -10, KCNQ1 block 7*, KCNK3 block inactive, KCNQ1 act inactive and KCNK9 block inactive.
O=C(O)C1=CC[C@@H](c2ccc(Cl)cc2)N(S(=O)(=O)c2ccc(Cl)cc2)[C@H]1c1ccccc1 was read as KCNK3 block inactive.
CC1CC(C)CN(C(=O)c2ccc(NS(=O)(=O)c3ccc4[nH]c(=O)[nH]c4c3)cc2)C1 (stereo unspecified) was read as hERG protect -8, KCNQ1 block inactive, KCNK3 block inactive, KCNQ1 act inactive and KCNK9 block inactive.
CCOC(=O)c1c(NC(=O)OC)sc2c1CCC2 was read as hERG protect -7, KCNQ1 block inactive, KCNK3 block inactive, KCNQ1 act inactive and KCNK9 block inactive.
Cc1ccc(S(=O)(=O)c2c(C)nn(C(C)(C)C)c2OC(=O)c2cccs2)cc1 was read as hERG protect -4, KCNQ1 block 6*, KCNK3 block inactive, KCNQ1 act inactive and KCNK9 block inactive.
For N#Cc1ccccc1NS(=O)(=O)c1cc2c3c(c1)CCC(=O)N3CCC2 the results were hERG protect -7, KCNQ1 block inactive, KCNK3 block inactive, KCNQ1 act 8* and KCNK9 block inactive.
Cn1c(=O)c2c(ncn2CC(=O)NC[C@H]2O[C@@H](n3cnc4c(N)ncnc43)[C@H](O)[C@@H]2O)n(C)c1=O was read as KCNK3 block inactive.
Cc1cc(=O)oc2cc(OCC(=O)N3CCOCC3)c(Cl)cc12 was read as KCNK3 block inactive.
For Cc1cccc(N2CCN(C(=O)c3ccc4nccnc4c3)CC2C)c1 (stereo unspecified) the results were KCNK3 block -9.5*.
